ChEMBL document CHEMBL1148977, “Inhibitory effects of bufadienolides on interleukin-6 in MH-60 cells” (J Nat Prod, 2004)

Key:
[1] = system: MH60; experiment: Growth inhibition of IL6-dependent mouse MH60 cells after 72 hrs by MTT assay in presence of human recombinant IL6; assay type: functional, cell-based; details: MH60, 72 h
Summary of the method: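 IL-6-dependent MH-60 mouse B-cell/myeloma hybridoma kept in RPMI 1640 + 10% FCS containing 0.5 ng/mL recombinant human IL-6. 0.5 × 10^4 cells/well in rhIL-6 medium pre-incubated 24 h at 37 °C, 5% CO2, then treated 72 h with graded compound concentrations. Growth by MTT; mean with standard errors of 3–4 experiments.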

[2] = system: MH60; experiment: Growth inhibition of IL-6-independent mouse MH60 cells after 72 hrs by MTT assay; assay type: functional, cell-based; details: MH60, 72 h
Summary of the method: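 Mouse B-cell/myeloma hybridoma MH-60 subline adapted to grow without IL-6 (rhIL-6 withdrawn gradually), kept in RPMI 1640 + 10% FCS with no rhIL-6. 0.5 × 10^4 cells/well pre-incubated 24 h at 37 °C, 5% CO2, then exposed 72 h to graded compound concentrations. MTT read-out; mean with standard errors of 3–4 experiments.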

Row | SMILES | IC50 [1] | IC50 [2]
1 | CC(=O)O[C@H]1CC[C@@]2(C)[C@H](CC[C@@H]3[C@@H]2CC[C@]2(C)[C@@H](c4ccc(=O)oc4)C[C@H]4O[C@]342)C1 | > 58.7 µM | > 58.7 µM
2 | CC(C)(C)C(=O)O[C@H]1CC[C@@]2(C)[C@H](CC[C@@H]3[C@@H]2CC[C@]2(C)[C@@H]([C@@]45C=CC(=O)O[C@@H]4O5)C[C@H]4O[C@]342)C1 | 18.1 µM | 34 µM
3 | C[C@]12CCC(=O)C[C@H]1CC[C@@H]1[C@@H]2CC[C@]2(C)[C@@H](c3ccc(=O)oc3)C[C@H]3O[C@]132 | 2.4 µM | 8.4 µM
4 | CC(C)(C)C(=O)O[C@H]1CC[C@@]2(C)[C@H](CC[C@@H]3[C@@H]2CC[C@]2(C)[C@@H]([C@]45C=CC(=O)O[C@H]4O5)C[C@H]4O[C@]342)C1 | 6.8 µM | > 53.2 µM
5 | CCCCC(=O)O[C@H]1CC[C@@]2(C)[C@H](CC[C@@H]3[C@@H]2CC[C@]2(C)[C@@H]([C@@]45C=CC(=O)O[C@@H]4O5)C[C@H]4O[C@]342)C1 | 6.4 µM | 19.1 µM
6 | C[C@]12CC[C@H](OC=O)C[C@H]1CC[C@@H]1[C@@H]2CC[C@]2(C)[C@@H]([C@]34C=CC(=O)O[C@H]3O4)C[C@H]3O[C@]132 | 8.9 µM | > 58.4 µM
7 | C[C@]12CC[C@H](OC=O)C[C@H]1CC[C@@H]1[C@@H]2CC[C@]2(C)[C@@H]([C@@]34C=CC(=O)O[C@@H]3O4)C[C@H]3O[C@]132 | 5.6 µM | 12.9 µM
8 | C[C@]12CC[C@H](O)C[C@H]1CC[C@@H]1[C@@H]2CC[C@]2(C)[C@@H]([C@@]34C=CC(=O)O[C@@H]3O4)C[C@H]3O[C@]132 | 18.3 µM | 45 µM
9 | CC(=O)O[C@@H]1[C@H]2O[C@]23[C@@H]2CC[C@@H]4C[C@@H](O)CC[C@]4(C)[C@H]2CC[C@]3(C)[C@H]1[C@@]12C=CC(=O)O[C@@H]1O2 | > 54.2 µM | > 54.2 µM
10 | C[C@]12CCC(=O)C[C@H]1CC[C@@H]1[C@@H]2CC[C@]2(C)[C@@H]([C@@]34C=CC(=O)O[C@@H]3O4)C[C@H]3O[C@]132 | 1.3 µM | 4.3 µM
11 | C[C@]12CCC(=O)C[C@H]1CC[C@@H]1[C@@H]2CC[C@]2(C)[C@@H]([C@]34C=CC(=O)O[C@H]3O4)C[C@H]3O[C@]132 | 4.3 µM | 8.3 µM
12 | CCCC(=O)O[C@H]1CC[C@@]2(C)[C@H](CC[C@@H]3[C@@H]2CC[C@]2(C)[C@@H]([C@@]45C=CC(=O)O[C@@H]4O5)C[C@H]4O[C@]342)C1 | 2 µM | 17.5 µM
13 | CCCC(=O)O[C@H]1CC[C@@]2(C)[C@H](CC[C@@H]3[C@@H]2CC[C@]2(C)[C@@H]([C@]45C=CC(=O)O[C@H]4O5)C[C@H]4O[C@]342)C1 | 9.4 µM | > 54.8 µM
14 | C[C@]12CC[C@H](OC=O)C[C@H]1CC[C@@H]1[C@@H]2CC[C@]2(C)[C@@H](c3ccc(=O)oc3)C[C@H]3O[C@]132 | > 60.7 µM | > 60.7 µM
15 | CC(=O)O[C@H]1CC[C@@]2(C)[C@H](CC[C@@H]3[C@@H]2CC[C@]2(C)[C@@H]([C@]45C=CC(=O)O[C@H]4O5)C[C@H]4O[C@]342)C1 | 5.3 µM | > 56.6 µM
16 | CCCCC(=O)O[C@H]1CC[C@@]2(C)[C@H](CC[C@@H]3[C@@H]2CC[C@]2(C)[C@@H]([C@]45C=CC(=O)O[C@H]4O5)C[C@H]4O[C@]342)C1 | 11.6 µM | > 53.2 µM
17 | C[C@]12CC[C@H](O)C[C@H]1CC[C@@H]1[C@@H]2CC[C@]2(C)[C@@H]([C@@]34C=CC(=O)O[C@@H]3O4)CC[C@]12O | > 62.2 µM | > 62.2 µM
18 | C[C@]12CC[C@H](O)C[C@H]1CC[C@@H]1[C@@H]2CC[C@]2(C)[C@@H]([C@]34C=CC(=O)O[C@H]3O4)CC[C@]12O | > 62.2 µM | > 62.2 µM
19 | CC(=O)O[C@H]1CC[C@@]2(C)[C@H](CC[C@@H]3[C@@H]2CC[C@]2(C)[C@@H]([C@@]45C=CC(=O)O[C@@H]4O5)C[C@H]4O[C@]342)C1 | 14.3 µM | 21.9 µM
20 | CC(=O)O[C@@H]1[C@H]2O[C@]23[C@@H]2CC[C@@H]4C[C@@H](O)CC[C@]4(C)[C@H]2CC[C@]3(C)[C@H]1[C@]12C=CC(=O)O[C@H]1O2 | > 54.2 µM | > 54.2 µM
21 | C[C@]12CC[C@H](O)C[C@H]1CC[C@@H]1[C@@H]2CC[C@]2(C)[C@@H]([C@]34C=CC(=O)O[C@H]3O4)C[C@H]3O[C@]132 | 24.8 µM | > 62.5 µM
22 | C[C@]12CC[C@H](O)C[C@H]1CC[C@@H]1[C@@H]2CC[C@]2(C)[C@@H](c3ccc(=O)oc3)CC[C@]12O [BUFALIN] | 31.9 µM | > 64.8 µM
23 | C[C@]12CC[C@H](O)C[C@H]1CC[C@@H]1[C@@H]2CC[C@]2(C)[C@@H](c3ccc(=O)oc3)C[C@H]3O[C@]132 [BUFOGENIN] | 22.9 µM | > 65.1 µM
24 | CC(=O)O[C@H]1C[C@]2(O)[C@@H]3CC[C@@H]4C[C@@H](O)CC[C@]4(C)[C@H]3CC[C@]2(C)[C@H]1c1ccc(=O)oc1 [BUFOTALIN] | > 56.2 µM | > 56.2 µM
25 | CC(=O)O[C@H]1[C@H]2O[C@]23[C@@H]2CC[C@@H]4C[C@@H](O)CC[C@]4(C)[C@H]2CC[C@]3(C)[C@H]1c1ccc(=O)oc1 [CINOBUFAGIN] | > 56.3 µM | > 56.3 µM
